Assay results: ChEMBL document CHEMBL3853291, “Polycyclic Polyprenylated Derivatives from Hypericum uralum: Neuroprotective Effects and Antidepressant-like Activity of Uralodin A” (2016)

Legend:
[1] = system: PC-12; assay: Neuroprotective activity against corticosterone-induced cell injury in rat PC12 cells assessed as cell viability at 10 uM after 48 hrs by MTT assay (reference value: 55.6 +/- 0.87%); type: functional; conditions: PC-12, 48 h, read-out: Activity
[2] = system: PC-12; assay: Neuroprotective activity against corticosterone-induced cell injury in rat PC12 cells assessed as cell viability at 3 uM after 48 hrs by MTT assay (reference value: 55.6 +/- 0.87%); type: functional; conditions: PC-12, 48 h, read-out: Activity
[3] = system: PC-12; assay: Neuroprotective activity against corticosterone-induced cell injury in rat PC12 cells assessed as cell viability at 1 uM after 48 hrs by MTT assay (reference value: 55.6 +/- 0.87%); type: functional; conditions: PC-12, 48 h, read-out: Activity
[4] = system: PC-12; assay: Neuroprotective activity against corticosterone-induced cell injury in rat PC12 cells assessed as cell viability at 0.3 uM after 48 hrs by MTT assay (reference value: 55.6 +/- 0.87%); type: functional; conditions: PC-12, 48 h, read-out: Activity
[5] = system: PC-12; assay: Neuroprotective activity against corticosterone-induced cell injury in rat PC12 cells assessed as cell viability at 0.1 uM after 48 hrs by MTT assay (reference value: 55.6 +/- 0.87%); type: functional; conditions: PC-12, 48 h, read-out: Activity
[6] = Antidepressant-like activity in LPS-induced ICR mouse assessed as decrease in immobility time at 25 mg/kg, ig qd for 5 days followed by LPS stimulation on 5th day injected 30 mins post last dose measured 24 hrs after stimulation monitored for last 4 mins by tail suspension test relative to control; type: functional, organism-based; parameters: scale not given: the % may be the effect or the level left
Procedure, shortened: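 Male ICR mice (18−22 g), n = 12 per group, given drug in 0.03% CMC-Na intragastrically once daily for 5 days. LPS 0.5 mg/kg i.p. 30 min after the last dose, with the test 24 h later. Mice visually and acoustically isolated, taped ~1 cm from the tail tip, hung 50 cm above the floor for 6 min. Passive motionless hanging timed over the last 4 min; mean ± SD.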

[7] = Antidepressant-like activity in LPS-induced ICR mouse assessed as decrease in immobility time at 25 mg/kg, ig qd for 5 days followed by LPS stimulation on 5th day injected 30 mins post last dose measured 24 hrs after stimulation monitored for last 4 mins by forced swim test relative to control; type: functional, organism-based; parameters: scale not given: the % may be the effect or the level left
Procedure, shortened: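 Male ICR mice (18−22 g), 12 per group. Drug suspended in 0.03% CMC-Na and given intragastrically once daily for 5 days. LPS 0.5 mg/kg i.p. 30 min after the day-5 dose, with testing 24 h later. Mice swim 6 min at 25 ± 1 °C in a cylinder (20 cm high, 14 cm diameter, 10 cm water). Floating immobility scored over the last 4 min; mean ± SD.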

[8] = Antidepressant-like activity in LPS-induced ICR mouse assessed as decrease in immobility time at 13 mg/kg, ig qd for 5 days followed by LPS stimulation on 5th day injected 30 mins post last dose measured 24 hrs after stimulation monitored for last 4 mins by forced swim test relative to control; type: functional, organism-based; parameters: scale not given: the % may be the effect or the level left
Procedure, shortened: (§1)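 Male ICR mice (18−22 g), n = 12 per group. Dosed intragastrically once daily for 5 days as a suspension in 0.03% CMC-Na. On day 5, LPS 0.5 mg/kg i.p. was given 30 min after dosing. Tests were run 24 h after LPS. FST used a 20 × 14 cm cylinder with 10 cm water at 25 ± 1 °C, 6 min swim. TST suspended mice 50 cm high by the tail tape for 6 min. Immobility was scored over the last 4 min.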

[9] = Antidepressant-like activity in LPS-induced ICR mouse assessed as decrease in immobility time at 26 mg/kg, ig qd for 5 days followed by LPS stimulation on 5th day injected 30 mins post last dose measured 24 hrs after stimulation monitored for last 4 mins by forced swim test relative to control; type: functional, organism-based; parameters: scale not given: the % may be the effect or the level left; procedure, shortened: as §1
[10] = Antidepressant-like activity in LPS-induced ICR mouse assessed as decrease in immobility time at 13 mg/kg, ig qd for 5 days followed by LPS stimulation on 5th day injected 30 mins post last dose measured 24 hrs after stimulation monitored for last 4 mins by tail suspension test relative to control; type: functional, organism-based; parameters: scale not given: the % may be the effect or the level left; procedure, shortened: as §1
[11] = Antidepressant-like activity in LPS-induced ICR mouse assessed as decrease in immobility time at 26 mg/kg, ig qd for 5 days followed by LPS stimulation on 5th day injected 30 mins post last dose measured 24 hrs after stimulation monitored for last 4 mins by tail suspension relative to control; type: functional, organism-based; parameters: scale not given: the % may be the effect or the level left; procedure, shortened: as §1

Compound	viability at 10 µM [1]	viability at 3 µM [2]	viability at 1 µM [3]	viability at 0.3 µM [4]	viability at 0.1 µM [5]	Activity [6]	Activity [7]	Activity [8]	Activity [9]	Activity [10]	Activity [11]
CC(C)=CCC[C@]1(C)[C@@H](CC=C(C)C)C[C@]2(CC=C(C)C)C(=O)C(C(=O)c3ccccc3)=C3O[C@H](C(C)(C)O)C[C@@]31C2=O	74.1%	81.1%	76.6%	81.8%	76.7%						
CC(C)=CCC[C@]1(C)[C@@H](CC=C(C)C)C[C@]23C[C@@H](C(C)(C)O)OC2=C(CC=C(C)C)C(=O)[C@@]1(C(=O)C(C)C)C3=O	85.2%	77.7%	79.7%	79.9%	77.2%						
CC(C)=CCC[C@]1(C)[C@@H](CC=C(C)C)C[C@]2(C[C@H](O)C(C)(C)O)C(=O)C3=C(OC(C)(C)[C@@H](O)C3)[C@@]1(C(=O)c1ccccc1)C2=O	80.9%	72.5%	78.5%	77.7%	77.9%						
CC(C)=CCC[C@]1(C)[C@@H](CC=C(C)C)C[C@]2(CC=C(C)C)C(=O)C3=C(OC(C)(C)[C@H](O)C3)[C@@]1(C(=O)C(C)C)C2=O	75.1%	91.5%	81.8%	61.4%	80.3%						
CC(C)=CCC1=C2O[C@H](C(C)(C)O)CC[C@]3(C)[C@@H](CC=C(C)C)C[C@](C[C@H](O)C(C)(C)O)(C1=O)C(=O)[C@]23C(=O)c1ccccc1	53.2%	59.7%	65%	57.5%	55.9%						
CC(C)=CCC[C@]1(C)[C@@H](CC=C(C)C)C[C@]23C[C@H](C(C)(C)O)OC2=C(CC=C(C)C)C(=O)[C@@]1(C(=O)c1ccccc1)C3=O	86.6%	78%	68.1%	72.8%	82.9%						
CC(C)=CCC[C@]1(C)[C@@H](CC=C(C)C)C[C@]2(CC=C(C)C)C(=O)C(C(=O)c3ccccc3)=C3O[C@@H](C(C)(C)O)C[C@@]31C2=O	68.1%	77.7%	78.5%	72.9%	78.6%						
CC(C)=CCC[C@]1(C)[C@@H](CC=C(C)C)C[C@]2(CC=C(C)C)C(=O)C3=C(OC(C)(C)[C@@H](O)C3)[C@@]1(C(=O)c1ccccc1)C2=O	65.9%	69%	77.6%	80.8%	70%						
CC(C)=CCC[C@]1(C)[C@@H](CC=C(C)C)C[C@]2(C[C@H](O)C(C)(C)O)C(=O)C(C(=O)C(C)C)=C3O[C@H](C(C)(C)O)C[C@@]31C2=O	71.5%	76.5%	81.1%	80%	72.3%						
CC(C)=CCC[C@]1(C)[C@@H](CC=C(C)C)C[C@@]2(CC=C(C)C)C(=O)[C@]1(C(=O)c1ccccc1)C(=O)C1=C2O[C@H](C(C)(C)O)C1	57%	74.4%	72.2%	77.7%	69.9%						
CC(C)=CCC1=C2O[C@H](C(C)(C)O)CC[C@]3(C)[C@@H](C[C@H](O)C(C)(C)O)C[C@](CC=C(C)C)(C1=O)C(=O)[C@]23C(=O)C(C)C	72.9%	90.7%	93.5%	84.4%	91.7%						
CC(C)=CCC1=C2O[C@H](C(C)(C)O)CC[C@]3(C)[C@@H](CC=C(C)C)C[C@](CC=C(C)C)(C1=O)C(=O)[C@]23C(=O)c1ccccc1	84.2%	81.6%	83.5%	82.7%	83.4%						
CC(C)=CCC[C@]1(C)[C@@H](CC=C(C)C)C[C@]2(CC=C(C)C)C(=O)C3=C(OC(C)(C)[C@H](O)C3)[C@@]1(C(=O)c1ccccc1)C2=O	68.9%	82.2%	86.3%	86.8%	78.6%						
CNCCC(Oc1ccc(C(F)(F)F)cc1)c1ccccc1 (stereo unspecified) [FLUOXETINE]	69.6%	59.1%	70.1%	66.2%	77.7%	23.1%	33.7%				
CC(C)=CCC[C@]1(C)[C@@H](CC=C(C)C)C[C@]23C[C@@H](C(C)(C)O)OC2=C(CC=C(C)C)C(=O)[C@@]1(C(=O)c1ccccc1)C3=O	85.3%	90.2%	85.9%	87.1%	85.7%			21.4%	28.1%	6.6%	12.6%
CC(C)=CCC[C@]1(C)[C@@H](CC=C(C)C)C[C@@]2(CC=C(C)C)C(=O)[C@]1(C(=O)c1ccccc1)C(=O)C1=C2O[C@@H](C(C)(C)O)C1	75.9%	72.9%	74.7%	56.6%	55.6%						
CC(C)=CCC[C@]1(C)[C@H](CC=C(C)C)C[C@]2(CC=C(C)C)C(=O)C(C(=O)C(C)C)=C3O[C@@H](C(C)(C)O)C[C@@]31C2=O	61%	63.8%	77%	68.1%	80.9%						
